# From PubChem BioAssay
# Hits are enriched below; roughly 3.7% of the tested compounds scored in any of these assays.
# Insulin prom inh – inhibitors of insulin promoter-driven GFP, primary screen, imaging, TRM-6 cells (human fetal islet line), eGFP reporter, cell count. 130,000 compounds, 0.9% hits. inhibition, % at 2 µM. reporter expression induced with tamoxifen;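 active means inhibition above the mean plus 3 SD, with well images judged a real hit on visual review, cut at about 60% in these data, passing the limit was not always enough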
# Efa HMGR inh – inhibitors of E. faecalis class II HMGR, primary screen, biochemical, Enterococcus faecalis | AID 1066, 2008 | purified E. faecalis HMGR, NADPH absorbance 340 nm kinetic | inhibition, % at 10 µM | 190,000 compounds, 0.41% hits | HMG-CoA reductase (Enterococcus faecalis, mvaE);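 active means inhibition above a set limit, the median over all tested compounds plus 3 SD, cut at about 9.5% in these data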;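 further: enzyme runs in reverse so mevalonate oxidation gives rising NADPH absorbance; 0% = complete reaction with DMSO and 100% = background rate lacking mevalonate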
# RAM network inh – inhibitors of the yeast RAM network, primary screen, dse1pr::URA3 reporter, 5-FOA selection. 190,000 compounds, 1.8% hits. AID 868, 2007. inhibition, % at 50 µM. S. cerevisiae dse1pr::URA3 reporter, 5-FOA growth OD615, 2 d; analog-sensitive cbk1-as2 kinase mutant strain;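 active means inhibition above a set limit, 3 SD over mean compound inhibition, cut at about 8.4% in these data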;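 further: 0% = DMSO-only wells with no growth and 100% = 10 µM 1-NA-PP1 full growth; inhibition rescues growth on 5-FOA so higher OD means more RAM inhibition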
# Yeast life ext – compounds extending yeast replicative lifespan, primary screen, S. cerevisiae, OD615; S. cerevisiae growth with nicotinamide; deaD strain in restrictive glucose medium; inhibition of the nicotinamide effect, % at 10 µM; 130,000 compounds, 0.68% hits; AID 775, 2007;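 active means inhibition above a set limit, placed 3 SD over the median of all compounds, cut at about 26% in these data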;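 further: 0% = nicotinamide-treated wells and 100% = cells grown without nicotinamide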
#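 Test system: DeaD-strain S. cerevisiae / Buffer or medium: restrictive glucose medium / Also added: nicotinamide 1.5 mM / Doses: one concentration, 10 µM, DMSO 0.25% / Schedule: 48 h at 30 °C / Signal: OD615 measurement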
# BB579 growth dn – growth inhibitors of yeast BB579 in restrictive medium, primary screen, yeast lifespan-shortening project, S. cerevisiae; 140,000 compounds, 0.51% hits; AID 804, 2007; OD615, 48 h; inhibition, % at 10 µM;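 active means inhibition above a set limit, 3 SD over the mean compound inhibition, cut at about 44% in these data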
#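 Test system: DeaD yeast strain BB579 / Buffer or medium: restrictive glucose-based CSMM-D medium / Doses: single 10 µM dose / Schedule: 4 h cell preincubation, 48 h compound exposure, 30 °C humidified / Technique: culture absorbance at 615 nm / Controls: amphotericin B positive control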
# * marks the source's active call; other numbers are inactive results; . = no result shown.
SMILES,Insulin prom inh,Efa HMGR inh,RAM network inh,Yeast life ext,BB579 growth dn
Cc1ccc2nc(NCCCO)[nH]c2c1,78*,-1,3,.,-21
Cc1ccc2[nH]c3c(=S)nc[nH]c3c2c1,78*,-1,8,9,-18
Cc1ccc(CNC(=O)CCC2CCCN(Cc3c(C)nn(C(C)C)c3C)C2)o1 (stereo not given),50,-4,0,.,.
C=CCN(C(=O)CNC(=O)c1ccco1)C(C(=O)NC1CCCCC1)c1ccc(F)cc1 (stereo not given),-3,-9,4,-26,9
CC(C)c1cc(N2CCN(C(=O)c3ccco3)CC2)n2c(nc3ccccc32)c1C#N,.,-7,5,-4,10
CCN(CC)S(=O)(=O)c1ccc(NC(=O)CSc2cccc[n+]2[O-])cc1,-35,-5,-1,-5,65*
Cc1cc(Nc2ccc(O)cc2)n2c(nc3ccccc32)c1C#N,.,-2,9.1*,.,.
Cc1ccc(-n2nc(C)c3c2OC(N)=C(C#N)C3c2ccco2)cc1 (stereo not given),-33,-6,0,28,-58
C=CCn1c(=O)c2c3c(sc2n2c(Nc4ccc(C(=O)OCC)cc4)nnc12)CCCC3,14,-4,8.5*,5,-84
CCOc1cc(/C=N/NC(=O)CCc2n[nH]c(=O)[nH]c2=O)ccc1O,27,-7,1,.,.
CCCn1c(SCC(=O)Nc2ccc(C(=O)Nc3ccccc3OC)cc2)n[nH]c1=O,-7,1,9.2*,.,.
CC1CCN(c2oc(Cc3cccc4ccccc34)nc2C#N)CC1,0,-7,10*,-20,-31
CCC(Sc1ccc2nnc(-c3ccc(F)cc3)n2n1)C(=O)OC (stereo not given),-63,0,-1,-18,-29
CCC(NC(=O)COc1ccc([N+](=O)[O-])cc1)c1ccccc1 (stereo not given),67*,-4,-1,.,.
O=[N+]([O-])c1ccc(Cl)c(S(=O)(=O)N2CCCCCC2)c1,-16,-1,1,5,57*
CC(=O)c1ccc(-n2nncc2-c2ccc([N+](=O)[O-])cc2)cc1,.,-1,1,.,.
CCOC(=O)c1ccc(CNCc2ccc(Br)cc2)cc1,0,-1,2,6,-4
Cn1c(=O)c2c(nc(NC3CCCCC3)n2Cc2ccccc2)n(C)c1=O,.,-7,4,-3,-13
O=C(NCC(=O)N(c1ccc(F)cc1)C(C(=O)NC1CCCC1)c1cccnc1)c1cccs1 (stereo not given),.,-5,8.9*,.,.
CCOC(=O)c1c(C)nc2sc(C(=O)Nc3ccc(C(C)=O)cc3)c(N)c2c1-c1ccc(OC)cc1,37,-2,6,2,-42
Cc1csc(NC(=O)c2nn(C)c(C)c2[N+](=O)[O-])n1,33,-6,-1,-2,-3
CCCCN(C)C(=S)Nc1ccsc1C(=O)OC,.,-4,1,.,.
CC1(C)CC(=O)C2=C(C1)N(c1ccc(F)cc1)C(=O)CC2c1ccccc1 (stereo not given),-58,1,0,4,-66
CCc1ccc(/C=C2/Sc3ccccc3N(CC(=O)NCCCOC)C2=O)cc1,.,-2,9.8*,.,.
O=C(C1CCN(c2nnc(-n3cccc3)s2)CC1)N1CCOCC1,100*,-2,2,0,-28
SMILES,Insulin prom inh,Efa HMGR inh,RAM network inh,Yeast life ext,BB579 growth dn
CN1CCN(NC(=O)c2cc(Br)ccc2Cl)CC1,53,-1,0,.,.
O=C(Nc1ccc(S(=O)(=O)Nc2ncccn2)cc1)c1cnc(Cl)c(Cl)c1,.,3,11*,.,.
N#CCCN(C(=O)COC(=O)c1cccc(S(=O)(=O)Nc2ccc([N+](=O)[O-])cc2)c1)c1ccccc1,69*,-3,6,0,-19
Cc1c(Cl)cccc1-n1c(SCC(=O)NCc2ccccc2Cl)nnc1-c1ccncc1,0,0,0,-18,-25
Cc1c(C(=O)N2CCCC2)sc(NC(=O)c2ccco2)c1C#N,-5,-6,0,.,-24
O=C(NC(c1ccccc1)c1ccccc1)c1cccc(S(=O)(=O)NCc2ccccc2)c1,.,-2,8.6*,8,-17
COc1ccc2c(c1)CCc1c(C(=O)N(C)c3ccccc3)noc1-2,.,-6,-1,.,.
CNC(=O)C(=O)N/N=C/c1ccc(Br)cc1,71*,-2,0,.,.
